Test results taken from PubChem BioAssay.
The source made the active and inactive calls. Unless noted, no stated cut-off is given here; in the data, active means inhibition above about 30%; inactive means the rest.

Columns and labels:
[1] = Her2 expression decrease, cell viability multiplex – SKBR3 breast tumor cells, AlphaScreen, ATP viability, primary screen (AID 461;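 active means Her2 level under about 52% in both replicate screens, with viability over 70% of control, limit read from the data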;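 on Her2 level: lower value means less Her2 protein in the cells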;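 on viability: percent of carrier control wells set as 100% viability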); details: SKBR3 Her2 protein level, 18-24 h, measured here: SKBR3 viability, ATP luminescence, at 10 µM
[2] = target: Receptor tyrosine-protein kinase erbB-2 (Homo sapiens) (UniProt P04626); assay: as above; details: 18-24 h, at 10 µM, stronger effect = lower value
[3] = reduced viability of SK-BR-3 breast cancer cells – cell-based, 24 h, human, pilot screen (AID 572;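 active means viability at or below 10% of carrier control in both of two separate runs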;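 further: compound exposure lasted between 18 and 24 h rather than exactly 24 h; 100% = carrier-treated control wells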); details: SK-BR-3 viability, CellTiter-Glo luminescence, at 10 µM, stronger effect = lower value
[4] = HUVEC growth inhibition – cell-based, human, primary screen (AID 575;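 active means viability at or below 30% in both replicate assays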;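 further: 100% = median of untreated cell wells with 0.1% DMSO on each plate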); details: HUVEC proliferation, CellTiter-Glo luminescence, 72 h; at 10 µM; stronger effect = lower value
In short: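 Test system – primary HUVEC, no more than 12 passages · Dosing – one dose, 10 µM final, 0.1% DMSO · Times – 72 h treatment at 37 °C · Measured by – ATP-based CellTiter-Glo luminescent read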

[5] = H69AR cell proliferation blockers – human, duplicate replicates, primary screen (AID 580;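 active means viability at or under a set limit in both replicates, limit being median viability minus 3 SD, cut at about 48% in these data, passing the limit was not always enough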;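 further: 100% = mean luminescence of untreated wells and 0% = no signal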); details: H69AR lung tumor cells viability, ATP luminescence, 72 h; at 10 µM; stronger effect = lower value
[6] = MRP1 drug-resistance reversers in H69AR cells – cell-based, doxorubicin co-treatment, pilot screen (AID 601;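 active means viability loss from added drug above about 55%, and viability with drug at most 40%, in both replicates, limit read from the data, passing the limit was not always enough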); details: CellTiter-Glo, 72 h, at 10 µM; for differential viability (reversal): stronger effect = higher value
[7] = yeast transport mutant growth inhibition pilot in 384-well plates, post-Golgi transport modulator project (AID 636; in the data active means inhibition above about 31%); details: absorbance 615 nm, about 18 h, stronger effect = higher value
[8] = growth suppression of yeast trafficking mutant, preliminary HTS, modulators of trafficking downstream of Golgi apparatus project, 1536-format plate, OD 615 nm (AID 637); details: yeast transport mutant growth, absorbance 615 nm, 18 h; stronger effect = higher value
[9] = H69AR cells + 2 uM doxorubicin, measured here: viability with 2 uM doxorubicin, stronger effect = lower value
[10] = H69AR cells, compound alone cytotoxicity

Chain of Receptor tyrosine-protein kinase erbB-2 (Homo sapiens) (P04626 whole entry, looked up): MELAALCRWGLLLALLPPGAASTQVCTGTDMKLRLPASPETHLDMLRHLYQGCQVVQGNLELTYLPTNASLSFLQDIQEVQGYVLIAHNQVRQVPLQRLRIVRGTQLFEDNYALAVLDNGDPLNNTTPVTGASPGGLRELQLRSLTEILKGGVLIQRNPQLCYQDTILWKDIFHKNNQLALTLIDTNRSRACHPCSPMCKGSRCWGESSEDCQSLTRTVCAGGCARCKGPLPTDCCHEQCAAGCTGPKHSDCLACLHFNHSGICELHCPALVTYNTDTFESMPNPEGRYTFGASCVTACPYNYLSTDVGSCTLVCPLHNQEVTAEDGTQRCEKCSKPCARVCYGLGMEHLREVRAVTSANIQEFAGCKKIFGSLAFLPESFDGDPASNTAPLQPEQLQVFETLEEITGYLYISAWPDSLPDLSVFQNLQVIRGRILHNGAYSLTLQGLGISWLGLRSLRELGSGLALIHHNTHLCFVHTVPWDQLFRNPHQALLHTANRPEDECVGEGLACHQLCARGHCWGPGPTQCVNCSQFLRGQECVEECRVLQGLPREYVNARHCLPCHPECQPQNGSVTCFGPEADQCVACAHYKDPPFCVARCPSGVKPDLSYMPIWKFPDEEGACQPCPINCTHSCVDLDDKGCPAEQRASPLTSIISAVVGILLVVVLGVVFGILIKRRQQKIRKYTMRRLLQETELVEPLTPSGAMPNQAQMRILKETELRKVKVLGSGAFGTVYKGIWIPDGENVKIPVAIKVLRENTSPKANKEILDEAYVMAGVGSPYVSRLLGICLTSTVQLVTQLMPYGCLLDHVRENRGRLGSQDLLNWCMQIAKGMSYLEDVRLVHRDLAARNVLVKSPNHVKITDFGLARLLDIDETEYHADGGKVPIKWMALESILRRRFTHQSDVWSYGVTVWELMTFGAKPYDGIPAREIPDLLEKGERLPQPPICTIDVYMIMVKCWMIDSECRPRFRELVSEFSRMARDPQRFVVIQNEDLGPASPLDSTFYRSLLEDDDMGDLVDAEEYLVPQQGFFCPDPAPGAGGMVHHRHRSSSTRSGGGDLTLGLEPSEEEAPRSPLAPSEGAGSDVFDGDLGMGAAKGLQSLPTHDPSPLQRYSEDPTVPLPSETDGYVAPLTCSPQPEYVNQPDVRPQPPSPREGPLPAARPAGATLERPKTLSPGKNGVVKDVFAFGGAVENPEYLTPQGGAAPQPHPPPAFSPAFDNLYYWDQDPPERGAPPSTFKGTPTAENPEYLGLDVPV

SMILES | viability [1] [%] | Her2 level [2] | viability [3] | viability [4] | viability [5] | differential viability (reversal) ([6]; H69AR cells + 2 uM doxorubicin) | viability [6, 9] [%] | viability [6, 10] [%] | inhibition [7] | inhibition [8]
COCc1cc(C)c2c(N)c(C#N)sc2n1 | 88 | 100% (inactive) | 88% (inactive) | 91.5% (inactive) | 99.6% (inactive) | 15.3% (inactive) | 84.3 | 99.6 | -1.32% (inactive) | -2.55% (inactive)
O=C1C2C3C=CC(C3)C2C(=O)N1Cc1ccccc1 (stereo not given) | 93.5 | 114% (inactive) | 93.5% (inactive) | 116% (inactive) | 89.6% (inactive) | 9.27% (inactive) | 80.3 | 89.6 | -3.47% (inactive) | 2.95% (inactive)
COc1ccc(N2C(=O)CC(N3CCN(c4ccccc4F)CC3)C2=O)cc1 (stereo not given) | 88 | 98% (inactive) | 88% (inactive) | 91.1% (inactive) | 105% (inactive) | 2.14% (inactive) | 103 | 105 | -1.07% (inactive) | 2.26% (inactive)
O=c1[nH]c(SCc2ccccc2Cl)nc2c1CCCC2 | 100 | 75.5% (inactive) | 100% (inactive) | 65.4% (inactive) | 89.5% (inactive) | -3.21% (inactive) | 92.7 | 89.5 | -5.13% (inactive) | 0.17% (inactive)
CN(C)c1ccc(CNC2CC(C)(C)NC(C)(C)C2)cc1 | 91 | 112% (inactive) | 91% (inactive) | 94.2% (inactive) | 98.9% (inactive) | 7.67% (inactive) | 91.3 | 98.9 | -7.5% (inactive) | -6.07% (inactive)
COc1ccc2c(c1)C(C)=CC(C)(C)N2C(=O)CSc1nnc(-c2ccc(C)cc2)o1 | 98.5 | 99% (inactive) | 98.5% (inactive) | 53.2% (inactive) | 93.9% (inactive) | 2.13% (inactive) | 91.8 | 93.9 | 31% (active) | -1% (inactive)
Cc1cccc2cc(COC(=O)C(C)(C)C)c(=O)[nH]c12 | 95.5 | 91.5% (inactive) | 95.5% (inactive) | 108% (inactive) | 97.6% (inactive) | 2.58% (inactive) | 95 | 97.6 | 0.13% (inactive) | 5.17% (inactive)
CC(=O)NS(=O)(=O)c1ccc(NC(=O)c2ccccc2F)cc1 | 72 | 95% (inactive) | 72% (inactive) | 87.3% (inactive) | 99.4% (inactive) | 3.83% (inactive) | 95.5 | 99.4 | 0% (inactive) | 2.33% (inactive)
O=C(COc1ccccc1)NCCSCc1ccco1 | 109 | 98.5% (inactive) | 109% (inactive) | 104% (inactive) | 89.3% (inactive) | 9.83% (inactive) | 79.4 | 89.3 | -6.49% (inactive) | -5.67% (inactive)
COc1ccc(C(c2nnnn2C2CCCC2)N2CCN(C3CCCC3)CC2)cc1OC (stereo not given) | 89.5 | 84% (inactive) | 89.5% (inactive) | 84.7% (inactive) | 106% (inactive) | 28.3% (inactive) | 77.7 | 106 | -7.26% (inactive) | -2.22% (inactive)
O=C(Nc1ccccc1)c1cccnc1N1CCOCC1 | 94 | 80% (inactive) | 94% (inactive) | 105% (inactive) | 102% (inactive) | 18.2% (inactive) | 84.1 | 102 | -0.92% (inactive) | -2.73% (inactive)
COc1ccc(-c2nnc(SCC(=O)c3cc(C)n(Cc4cccs4)c3C)o2)cc1 | 99.5 | 114% (inactive) | 99.5% (inactive) | 90.9% (inactive) | 87.5% (inactive) | 1.84% (inactive) | 85.7 | 87.5 | 2.6% (inactive) | 18.2% (inactive)
Cc1ccc(Br)cc1S(=O)(=O)N1CCN(c2ccccc2)CC1 | 93.5 | 116% (inactive) | 93.5% (inactive) | 76.2% (inactive) | 79.4% (inactive) | -5.03% (inactive) | 84.5 | 79.4 | 1.17% (inactive) | -8.5% (inactive)
Fc1cccc2sc(N3CCOCC3)nc12 | 93.5 | 80.5% (inactive) | 93.5% (inactive) | 83.9% (inactive) | 96.8% (inactive) | 15.4% (inactive) | 81.4 | 96.8 | -4.87% (inactive) | 5.17% (inactive)
COc1ccc(-c2noc(CN3CCC(Cc4ccccc4)CC3)n2)cc1 | 94 | 112% (inactive) | 94% (inactive) | 87.5% (inactive) | 93.5% (inactive) | 4.6% (inactive) | 88.9 | 93.5 | -4.8% (inactive) | -3.39% (inactive)
c1ccc(CCn2nnnc2CN2CCN(C3CCCC3)CC2)cc1 | 97.5 | 95% (inactive) | 97.5% (inactive) | 109% (inactive) | 107% (inactive) | 19.1% (inactive) | 87.5 | 107 | 2.03% (inactive) | -6.51% (inactive)
CCCn1c(=N)n(CC(=O)c2cccs2)c2ccccc21 | 92 | 106% (inactive) | 92% (inactive) | 93.2% (inactive) | 91% (inactive) | -1.29% (inactive) | 92.3 | 91 | -7.33% (inactive) | -4.19% (inactive)
CCOC(=O)c1c(NC(=O)c2cccs2)sc2c1CCN(C(=O)OCC)C2 | 174 | 13% (active) | 174% (inactive) | 6.86% (active) | 23.3% (active) | -2.25% (inactive) | 25.5 | 23.3 | 0.39% (inactive) | -1.8% (inactive)
COc1ccc(/C(O)=C2/C(=O)C(=O)N(CCCN(C)C)C2c2ccco2)cc1Cl (stereo not given) | 104 | 98.5% (inactive) | 104% (inactive) | 120% (inactive) | 95.8% (inactive) | 7.21% (inactive) | 88.6 | 95.8 | -6.62% (inactive) | -10.7% (inactive)
CCCC(=O)Nc1ccc2oc(-c3cccnc3)nc2c1 | 109 | 94% (inactive) | 109% (inactive) | 93.6% (inactive) | 88.5% (inactive) | -7.42% (inactive) | 96 | 88.5 | -4% (inactive) | 10% (inactive)
CCOCCCNC(=O)CCNS(=O)(=O)c1ccc(C)cc1 | 102 | 108% (inactive) | 102% (inactive) | 89.9% (inactive) | 105% (inactive) | 8.21% (inactive) | 96.7 | 105 | -3.03% (inactive) | -5.5% (inactive)
O=c1c2ccccc2sn1-c1ccc(S(=O)(=O)N2CCCCC2)cc1 | 91.5 | 81.5% (inactive) | 91.5% (inactive) | 83.9% (inactive) | 78.1% (inactive) | 5.85% (inactive) | 72.3 | 78.1 | -5.54% (inactive) | 9.17% (inactive)
CCOCCCNC(=O)CS(=O)(=O)Cc1nc(-c2cccc(OC)c2)oc1C | 128 | 92% (inactive) | 128% (inactive) | 88.4% (inactive) | 84% (inactive) | -3.73% (inactive) | 87.8 | 84 | -4.81% (inactive) | 5.24% (inactive)
O=C(COC(=O)CCc1c[nH]c2ccccc12)NC1CCS(=O)(=O)C1 (stereo not given) | 87.5 | 96% (inactive) | 87.5% (inactive) | 90.8% (inactive) | 90.1% (inactive) | 1.06% (inactive) | 89.1 | 90.1 | 1.04% (inactive) | -4.76% (inactive)
O=C(NCc1cccnc1)c1ccccc1Br | 110 | 98.5% (inactive) | 110% (inactive) | 115% (inactive) | 95.1% (inactive) | 0.945% (inactive) | 94.2 | 95.1 | -5.87% (inactive) | -2.42% (inactive)
CCOC(=O)Nc1c(C(=O)OC)[nH]c2cccc(OC)c12 | 76 | 112% (inactive) | 76% (inactive) | 106% (inactive) | 104% (inactive) | 13% (inactive) | 91 | 104 | 3.03% (inactive) | 9.52% (inactive)
CCOc1ccc(S(=O)(=O)Nc2ccccc2C(=O)Nc2ccccc2N2CCOCC2)cc1 | 104 | 97.5% (inactive) | 104% (inactive) | 74.5% (inactive) | 93.4% (inactive) | 2.71% (inactive) | 90.7 | 93.4 | -6.67% (inactive) | 3.06% (inactive)
COc1cc(C)nc(OCCNC(=O)COc2ccc(Cl)cc2C)n1 | 96.5 | 100% (inactive) | 96.5% (inactive) | 95.2% (inactive) | 107% (inactive) | 8.69% (inactive) | 98 | 107 | -0.93% (inactive) | 1.64% (inactive)
